Data set [1] in a line: Stability in PBS buffer at pH 7.4 by TLC method. In kind it is physicochemical.
The nature of data set [2]: Stability in PBS buffer at pH 7.4 NMR method. In kind it is physicochemical.
The test system of data set [3] is Mycolicibacterium smegmatis. Kind of data set: Antimycobacterial activity against Mycobacterium smegmatis MC2 155 after 94 to 98 hrs by microdilution method. As to conditions: str. MC2 155. In kind it is functional. The procedure, abridged: (§1)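 Microdilution in TSB broth. Inoculum from colonies grown 96 h on TSA, final 1×10^5 CFU/mL, aerobic 94–98 h at 37 °C, growth read on a plate reader, at least duplicate.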
For orientation: Dilution methods test growth across graded concentrations, often in twofold steps.

Data set [4] relates to Mycolicibacterium smegmatis. Kind of data set: Bactericidal activity against Mycobacterium smegmatis MC2 155 after 96 hrs by microdilution method. In kind it is functional. Particulars: str. MC2 155, 96 h. The procedure, abridged:
as §1

In data set [5] the test system is Staphylococcus aureus. The experiment in a line: Antibacterial activity against methicillin-resistant Staphylococcus aureus USA300 after 18 to 20 hrs by microdilution method. In kind it is functional. Summed up:
(§2)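 EUCAST broth microdilution in LB broth. Inoculum prepared by direct colony suspension from 20–24 h LB agar (E. coli DH10β) or 5% sheep blood BHI agar (MRSA USA300) growth. Final inoculum 2×10^4 CFU/mL, 18–20 h aerobic at 37 °C, growth read on a plate reader, at least duplicate.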

Data set [6] concerns Staphylococcus aureus. Kind of data set: Bactericidal activity against methicillin-resistant Staphylococcus aureus USA300 after 18 to 20 hrs by microdilution method. In kind it is functional. Summed up:
as §2

Data set [7] concerns Escherichia coli. Kind of data set: Antibacterial activity against Escherichia coli DH10beta harboring pHuLUC3 after 18 to 20 hrs by microdilution method. In kind it is functional. The procedure, abridged:
as §2

The subject of data set [8] is Escherichia coli. The experiment in a line: Bactericidal activity against Escherichia coli DH10beta harboring pHuLUC3 after 18 to 20 hrs by microdilution method. In kind it is functional. Summed up:
as §2

The test system of a further data set is Saccharomyces cerevisiae. Kind of data set: Antibacterial activity against Saccharomyces cerevisiae after 18 to 20 hrs by microdilution method. Summed up:
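Microdilution in YEP broth against wild-type yeast grown on YEP agar. Final inoculum 1×10^5 CFU/mL. Read after 18–20 h aerobic incubation at 30 °C on plate reader, at least one duplicate.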

Data set [9] concerns Staphylococcus aureus. The experiment in a line: Induction of membrane integrity impairment in Staphylococcus aureus USA300 assessed as cells with intact membrane at 2 ug/ml measured after 30 mins by Baclight assay relative to control. In kind it is functional. The procedure, abridged:
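LIVE/DEAD BacLight fluorescence assay. Dye was then added and incubated 15 min in the dark at room temperature. Intact membrane % came from a live/dead (isopropanol-killed) standard curve, at least triplicate, mean±SD.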

Data set [10] concerns Staphylococcus aureus. Kind of data set: Antibacterial activity against methicillin-resistant Staphylococcus aureus 1653 after 18 to 20 hrs by broth microdilution method. In kind it is functional. The procedure, abridged: (§3)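 EUCAST broth microdilution in LB broth. Inoculum from 20–24 h colonies on 5% sheep blood BHI agar, final 3×10^4 CFU/mL, 18–20 h aerobic at 37 °C, plate reader, at least duplicate.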

Data set [11] deals with Staphylococcus aureus. The experiment in a line: Bactericidal activity against methicillin-resistant Staphylococcus aureus 1653 after 18 to 20 hrs by broth microdilution method. In kind it is functional. Summed up: as §3
The test system of data set [12] is Streptococcus pneumoniae. The experiment in a line: Antibacterial activity against Streptococcus pneumoniae R6 after 18 to 20 hrs by broth microdilution method. In kind it is functional. Summed up: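 Broth microdilution per EUCAST in BHI broth. Inoculum from colonies on BHI agar with 5% sheep blood, final 5×10^4 CFU/mL. Read after 18–20 h anaerobic incubation at 37 °C.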

The subject of data set [13] is Streptococcus pneumoniae. The experiment in a line: Bactericidal activity against Streptococcus pneumoniae R6 after 18 to 20 hrs by broth microdilution method. In kind it is functional.
The subject of data set [14] is Bacillus subtilis. The experiment in a line: Antibacterial activity against Bacillus subtilis ATCC 6051 after 18 to 20 hrs by broth microdilution method. In kind it is functional. Summed up:
(§4)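 Broth microdilution per EUCAST in LB broth. Inoculum from 20–24 h colonies by CLSI direct colony suspension (LB agar for E. coli), final 2×10^4 CFU/mL. Read after 18–20 h aerobic incubation at 37 °C on plate reader, at least one duplicate.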

The subject of data set [15] is Bacillus subtilis. Kind of data set: Bactericidal activity against Bacillus subtilis ATCC 6051 after 18 to 20 hrs by broth microdilution method. In kind it is functional.
The test system of data set [16] is Enterococcus faecalis. The experiment in a line: Antibacterial activity against vancomycin resistant Enterococcus faecalis 501 after 18 to 20 hrs by broth microdilution method. In kind it is functional. The procedure, abridged: (§5)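 EUCAST microdilution in BHI broth. Inoculum from 20–24 h colonies on 5% sheep blood BHI agar, final 3×10^4 CFU/mL, 18–20 h aerobic at 37 °C, plate reader, at least duplicate.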

Data set [17] has as its system Enterococcus faecalis. The experiment in a line: Bactericidal activity against vancomycin resistant Enterococcus faecalis 501 after 18 to 20 hrs by broth microdilution method. In kind it is functional. The procedure, abridged:
as §5

For a further data set, the system named is Pseudomonas aeruginosa. Kind of data set: Antibacterial activity against Pseudomonas aeruginosa PA0001 after 18 to 20 hrs by broth microdilution method. In kind it is functional. The procedure, abridged:
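EUCAST broth microdilution in LB broth. Inoculum from 20–24 h LB agar colonies (CLSI direct colony suspension), final 3×10^4 CFU/mL. Aerobic incubation 18–20 h at 37 °C, plate-reader read-out, at least one duplicate.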

For data set [18], the system named is Klebsiella pneumoniae. Kind of data set: Antibacterial activity against Klebsiella pneumoniae ATCC 13882 after 18 to 20 hrs by broth microdilution method. In kind it is functional. The procedure, abridged:
(§6)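 Broth microdilution per EUCAST in TSB broth. Inoculum prepared by CLSI direct colony suspension from 20–24 h TSA colonies, final 3×10^4 CFU/mL. Aerobic incubation for 18–20 h at 37 °C, growth read on plate reader, at least one duplicate.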

The test system of data set [19] is Klebsiella pneumoniae. The experiment in a line: Antibacterial activity against Klebsiella pneumoniae ATCC 700603 after 18 to 20 hrs by broth microdilution method. In kind it is functional. Summed up:
as §6

The test system of data set [20] is Acinetobacter baumannii. The experiment in a line: Antibacterial activity against Acinetobacter baumannii ATCC 19606 after 18 to 20 hrs by broth microdilution method. In kind it is functional. Particulars: ATCC 19606 = CIP 70.34 = JCM 6841. Summed up:
as §6

Data set [21] concerns Acinetobacter baumannii. The experiment in a line: Antibacterial activity against Acinetobacter baumannii ATCC BAA-1605 after 18 to 20 hrs by broth microdilution method. In kind it is functional. Summed up:
as §6

Data set [22] is described as follows: Solubility of the compound in water. In kind it is physicochemical. Particulars: buffer.
The nature of data set [23]: Stability of the compound in water. In kind it is physicochemical. Particulars: buffer.
Data set [24] in a line: Stability of the compound in organic solvent. In kind it is physicochemical.
The nature of data set [25]: Stability of the compound in solid state. In kind it is physicochemical.
In data set [26] the test system is Escherichia coli. The experiment in a line: Antibacterial activity against Escherichia coli D22 after 18 to 20 hrs by microdilution method. In kind it is functional. Summed up:
as §4

The subject of data set [27] is Escherichia coli. Kind of data set: Bactericidal activity against Escherichia coli D22 after 18 to 20 hrs by microdilution method. In kind it is functional.
The subject of data set [28] is Escherichia coli. Kind of data set: Antibacterial activity against N43 CGSC 5583 knock out Escherichia coli after 18 to 20 hrs by microdilution method. In kind it is functional. Summed up:
as §4

Values after ≈ are worked out from the molar mass of the structure shown. Where only a bound is given, the exact number is not on record here.

Turning to `O=[N+]([O-])c1ccc(/N=N/Nc2ccc([N+](=O)[O-])cc2C(F)(F)F)c(C(F)(F)F)c1`, the Stability result in [1] and in [2] was “Stable” each time.
On to `CC(=O)N(/N=N/c1ccc([N+](=O)[O-])cc1C(F)(F)F)c1ccc([N+](=O)[O-])cc1C(F)(F)F`, for which the MIC in data set [3] was 16 µg/mL (≈ 34.4 µM); in the data set with Staphylococcus aureus [5], 0.25 µg/mL (≈ 0.537 µM); against Escherichia coli [7] it was 64 µg/mL (≈ 138 µM); against Saccharomyces cerevisiae, over 128 µg/mL; against Staphylococcus aureus [10] it was 0.25 µg/mL (≈ 0.537 µM); in the data set on Streptococcus pneumoniae [12], 0.06 µg/mL (≈ 0.129 µM). Further, the MIC in the data set with Bacillus subtilis [14] is 0.125 µg/mL (≈ 0.269 µM); in the data set on Enterococcus faecalis [16], 4 µg/mL (≈ 8.6 µM); in the data set with Pseudomonas aeruginosa it was over 128 µg/mL; in the data set on Klebsiella pneumoniae [18] it was over 128 µg/mL; against Klebsiella pneumoniae [19], over 128 µg/mL; in the data set on Acinetobacter baumannii [20] it was over 128 µg/mL. For the same compound, the results for the MIC against Acinetobacter baumannii [21], against Escherichia coli [26] and against Escherichia coli [28] were over 128 µg/mL, 1 µg/mL (≈ 2.15 µM) and over 128 µg/mL, respectively. Also, the MBC (as a rule, the smallest concentration meeting the test's criterion for killing) in data set [4] is 128 µg/mL (≈ 275 µM); with Staphylococcus aureus [6], 0.25 µg/mL (≈ 0.537 µM); with Escherichia coli [8], over 128 µg/mL; in the data set with Staphylococcus aureus [11] it was 0.5 µg/mL (≈ 1.07 µM); in the data set on Streptococcus pneumoniae [13], 0.5 µg/mL (≈ 1.07 µM); in the data set on Bacillus subtilis [15] it was 4 µg/mL (≈ 8.6 µM). The MBC against Enterococcus faecalis [17] and in the data set with Escherichia coli [27] was over 128 µg/mL in each case. Further, in the data set with Staphylococcus aureus [9], the “Cells with intact membrane” value was 103%. For the same compound, in [22], the solubility entry is on record as “Soluble”. Moreover, the Stability entry in data set [23], in data set [24] and in data set [25] was “Stable” each time.
For the compound `O=C(c1ccccc1)N(/N=N/c1ccc([N+](=O)[O-])cc1C(F)(F)F)c1ccc([N+](=O)[O-])cc1C(F)(F)F`, the MIC in data set [3] is 32 µg/mL (≈ 60.7 µM); in the data set with Staphylococcus aureus [5], 0.5 to 2 µg/mL (≈ 0.948 to 3.79 µM); in the data set on Escherichia coli [7] it was at least 128 µg/mL; against Saccharomyces cerevisiae it was over 128 µg/mL; against Staphylococcus aureus [10], 0.5 µg/mL (≈ 0.948 µM); in the data set with Streptococcus pneumoniae [12] it was 0.5 µg/mL (≈ 0.948 µM). The MIC against Bacillus subtilis [14] was 0.5 µg/mL (≈ 0.948 µM); against Enterococcus faecalis [16], over 128 µg/mL; in the data set on Pseudomonas aeruginosa, over 128 µg/mL; in the data set with Klebsiella pneumoniae [18], over 128 µg/mL; in the data set with Klebsiella pneumoniae [19] it was over 128 µg/mL; against Acinetobacter baumannii [20], over 128 µg/mL. Also, the MIC against Acinetobacter baumannii [21], against Escherichia coli [26] and against Escherichia coli [28] was over 128 µg/mL in each case. Also, the MBC in data set [4] is over 128 µg/mL; in the data set on Staphylococcus aureus [6] it was 0.5 to 2 µg/mL (≈ 0.948 to 3.79 µM); in the data set with Escherichia coli [8] it was over 128 µg/mL; against Staphylococcus aureus [11], 1 µg/mL (≈ 1.9 µM); with Streptococcus pneumoniae [13], 1 µg/mL (≈ 1.9 µM); with Bacillus subtilis [15], 16 µg/mL (≈ 30.3 µM). The “Cells with intact membrane” value in the data set on Staphylococcus aureus [9] was 95.8%. In addition, the solubility result in data set [22] was “Soluble”. In addition, the Stability result in data set [23], in data set [24] and in data set [25] was “Stable” each time.
